# ChEMBL document CHEMBL1139460 (J Med Chem, 2005)
# Activity calls are given as the source filed them. The rule behind the calls is not given here.
# Tests used:
# [1] = molecular target: T1, GABA-A receptor; alpha-2/beta-3/gamma-2 (Homo sapiens) (UniProt P18507+P28472+P47869); assay: Efficacy at human recombinant GABAA alpha-2-beta-3-gamma-2 receptor expressed in Xenopus laevis oocytes by two electrode voltage clamp method relative to GABA; assay type: cell-based; conditions: Oocyte
# Procedure, shortened: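 Human α2β3γ2 GABA-A receptors were transiently expressed in Xenopus oocytes and recorded by two-electrode voltage clamp. […] Efficacy is the percent modulation of the submaximal GABA EC20 ion current.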
# [2] = molecular target: T2, GABA-A receptor; alpha-1/beta-3/gamma-2 (Homo sapiens) (UniProt P14867+P18507+P28472); assay: Efficacy at human recombinant GABAA alpha-1-beta-3-gamma-2 receptor expressed in Xenopus laevis oocytes by two electrode voltage clamp method relative to GABA; assay type: cell-based; conditions: Oocyte
# [3] = molecular target: T3, GABA-A receptor; alpha-2/beta-3/gamma-2 (Homo sapiens, UniProt P18507+P28472+P47869); assay: Displacement of [3H]Ro 15-1788 from human recombinant GABAA alpha-2-beta-3-gamma-2 receptor expressed in L(tk-) cells; assay type: cell-based
# T3 sequence (P18507 whole entry): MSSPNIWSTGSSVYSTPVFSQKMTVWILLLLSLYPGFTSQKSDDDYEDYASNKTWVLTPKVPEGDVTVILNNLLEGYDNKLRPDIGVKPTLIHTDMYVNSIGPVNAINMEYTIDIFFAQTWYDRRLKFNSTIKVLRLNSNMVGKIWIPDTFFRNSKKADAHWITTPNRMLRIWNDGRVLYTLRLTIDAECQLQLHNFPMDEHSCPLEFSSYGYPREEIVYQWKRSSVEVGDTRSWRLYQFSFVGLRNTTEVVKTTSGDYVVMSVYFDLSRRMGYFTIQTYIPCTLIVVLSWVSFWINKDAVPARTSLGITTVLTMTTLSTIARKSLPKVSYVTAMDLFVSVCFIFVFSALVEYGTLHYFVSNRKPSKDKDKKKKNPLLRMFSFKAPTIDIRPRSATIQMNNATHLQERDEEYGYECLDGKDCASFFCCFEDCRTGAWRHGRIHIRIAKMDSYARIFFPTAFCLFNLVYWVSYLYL
# T3 sequence (P28472 whole entry): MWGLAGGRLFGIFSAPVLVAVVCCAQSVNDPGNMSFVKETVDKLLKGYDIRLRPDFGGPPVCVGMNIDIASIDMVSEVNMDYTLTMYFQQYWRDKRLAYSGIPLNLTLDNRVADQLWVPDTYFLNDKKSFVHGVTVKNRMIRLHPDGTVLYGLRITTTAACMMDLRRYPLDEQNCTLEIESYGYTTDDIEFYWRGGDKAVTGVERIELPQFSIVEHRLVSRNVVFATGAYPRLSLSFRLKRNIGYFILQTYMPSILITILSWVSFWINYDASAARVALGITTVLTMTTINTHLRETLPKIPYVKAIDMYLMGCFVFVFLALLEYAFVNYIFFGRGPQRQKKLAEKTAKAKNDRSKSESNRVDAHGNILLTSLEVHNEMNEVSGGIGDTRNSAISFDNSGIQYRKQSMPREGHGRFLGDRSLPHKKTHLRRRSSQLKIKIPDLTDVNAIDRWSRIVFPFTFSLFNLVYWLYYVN
# T3 sequence (P47869 whole entry): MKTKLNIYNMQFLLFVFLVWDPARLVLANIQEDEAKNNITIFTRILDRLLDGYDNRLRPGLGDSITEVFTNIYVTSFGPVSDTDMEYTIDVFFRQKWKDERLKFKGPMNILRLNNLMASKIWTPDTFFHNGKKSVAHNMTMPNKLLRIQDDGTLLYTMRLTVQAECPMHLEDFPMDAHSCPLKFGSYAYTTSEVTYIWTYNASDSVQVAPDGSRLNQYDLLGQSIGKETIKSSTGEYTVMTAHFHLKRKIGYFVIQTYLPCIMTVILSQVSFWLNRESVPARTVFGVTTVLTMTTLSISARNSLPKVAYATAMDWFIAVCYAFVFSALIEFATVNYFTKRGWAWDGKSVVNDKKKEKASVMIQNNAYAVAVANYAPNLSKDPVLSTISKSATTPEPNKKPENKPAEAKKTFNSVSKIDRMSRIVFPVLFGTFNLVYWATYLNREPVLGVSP
# [4] = Bioavailability in rat; assay type: ADME, organism-based; conditions: in vivo
# [5] = system: Rattus norvegicus; assay: Receptor occupancy at GABAA receptor in rat at 30 mg/kg, po; assay type: functional
# [6] = Half life in dog; assay type: ADME, organism-based, Canis lupus familiaris; conditions: in vivo
# [7] = system: Rattus norvegicus; assay: Anxiolytic effect in rat at 1 mg/kg, po by anxiolytic assay; assay type: functional, organism-based; design: dose 1 mg/kg
# [8] = Half life in rat; assay type: ADME, organism-based; conditions: in vivo
# [9] = Bioavailability in dog; assay type: ADME, organism-based, Canis lupus familiaris; conditions: in vivo
# [10] = system: Rattus norvegicus; assay: Sedative effect in orally dosed rat at by chain-pulling assay; assay type: functional, organism-based
# [11] = system: Rattus norvegicus; assay: Anxiolytic effect in rat at 3 mg/kg, po by anxiety assay; assay type: functional, organism-based; design: dose 3 mg/kg
# [12] = molecular target: T4, GABA-A receptor; alpha-1/beta-3/gamma-2 (Homo sapiens, UniProt P14867+P18507+P28472); assay: Displacement of [3H]Ro 15-1788 from human recombinant GABAA alpha-1-beta-3-gamma-2 receptor expressed in L(tk-) cells; assay type: cell-based
# T4 sequence (P14867 whole entry): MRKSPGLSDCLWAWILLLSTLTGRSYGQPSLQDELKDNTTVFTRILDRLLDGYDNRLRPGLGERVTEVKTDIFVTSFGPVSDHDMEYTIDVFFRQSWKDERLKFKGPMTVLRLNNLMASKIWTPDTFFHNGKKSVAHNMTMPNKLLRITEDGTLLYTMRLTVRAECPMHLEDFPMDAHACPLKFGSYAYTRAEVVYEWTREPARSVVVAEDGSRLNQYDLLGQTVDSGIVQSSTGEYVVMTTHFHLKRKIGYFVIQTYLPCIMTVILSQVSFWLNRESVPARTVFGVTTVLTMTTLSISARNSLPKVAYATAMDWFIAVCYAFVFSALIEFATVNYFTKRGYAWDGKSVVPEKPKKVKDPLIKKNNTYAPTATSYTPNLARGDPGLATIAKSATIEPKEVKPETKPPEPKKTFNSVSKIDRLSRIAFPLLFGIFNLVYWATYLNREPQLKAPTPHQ
# T4 sequence (P18507 whole entry): T3 sequence (P18507 whole entry)
# T4 sequence (P28472 whole entry): T3 sequence (P28472 whole entry)
# [13] = system: Mus musculus; assay: Receptor occupancy in vivo by displacement of [3H]Ro 15-1788 binding from GABAA receptor in orally dosed Swiss Webster mouse; assay type: functional; conditions: po, read-out: ID50 (the source's name)
# [14] = system: Rattus norvegicus; assay: Receptor occupancy at GABAA receptor in rat at 1 mg/kg, po; assay type: functional
# [15] = system: Rattus norvegicus; assay: Receptor occupancy at GABAA receptor in rat at 3 mg/kg, po; assay type: functional
# [16] = molecular target: T5, GABA-A receptor; alpha-3/beta-3/gamma-2 (Homo sapiens, UniProt P18507+P28472+P34903); assay: Displacement of [3H]Ro 15-1788 from human recombinant GABAA alpha-3-beta-3-gamma-2 receptor expressed in L(tk-) cells; assay type: cell-based
# T5 sequence (P18507 whole entry): T3 sequence (P18507 whole entry)
# T5 sequence (P28472 whole entry): T3 sequence (P28472 whole entry)
# T5 sequence (P34903 whole entry): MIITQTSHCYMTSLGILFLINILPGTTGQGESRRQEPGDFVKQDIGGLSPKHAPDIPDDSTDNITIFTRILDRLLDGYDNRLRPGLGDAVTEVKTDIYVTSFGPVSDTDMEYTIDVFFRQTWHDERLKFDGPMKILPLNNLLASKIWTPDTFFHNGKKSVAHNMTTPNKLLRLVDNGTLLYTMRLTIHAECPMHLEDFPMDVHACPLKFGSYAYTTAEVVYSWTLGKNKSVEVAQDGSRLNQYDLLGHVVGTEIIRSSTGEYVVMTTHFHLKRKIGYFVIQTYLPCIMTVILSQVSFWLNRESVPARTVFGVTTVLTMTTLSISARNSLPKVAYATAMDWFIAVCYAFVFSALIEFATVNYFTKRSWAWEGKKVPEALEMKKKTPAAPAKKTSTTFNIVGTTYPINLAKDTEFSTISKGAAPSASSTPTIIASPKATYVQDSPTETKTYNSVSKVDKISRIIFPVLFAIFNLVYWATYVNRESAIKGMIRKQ
# [17] = molecular target: T6, GABA-A receptor; alpha-3/beta-3/gamma-2 (Homo sapiens) (UniProt P18507+P28472+P34903); assay: Efficacy at human recombinant GABAA alpha-3-beta-3-gamma-2 receptor expressed in Xenopus laevis oocytes by two electrode voltage clamp method relative to GABA; assay type: cell-based; conditions: Oocyte
# [18] = molecular target: T2, GABA-A receptor; alpha-1/beta-3/gamma-2 (Homo sapiens); assay: Efficacy at human recombinant GABAA alpha-1-beta-3-gamma-2 receptor expressed in L(tk-) cells by two electrode voltage clamp method relative to GABA; assay type: cell-based
# Procedure, shortened: (§1)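 Receptors stably expressed in L(tk-) fibroblasts; percent modulation of the submaximal (EC20) GABA response, multiple drug concentrations assessed.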
# [19] = molecular target: T6, GABA-A receptor; alpha-3/beta-3/gamma-2 (Homo sapiens); assay: Efficacy at human recombinant GABAA alpha-3-beta-3-gamma-2 receptor expressed in L(tk-) cells by two electrode voltage clamp method relative to GABA; assay type: cell-based; procedure, shortened: as §1
# [20] = molecular target: T1, GABA-A receptor; alpha-2/beta-3/gamma-2 (Homo sapiens); assay: Efficacy at human recombinant GABAA alpha-2-beta-3-gamma-2 receptor expressed in L(tk-) cells by two electrode voltage clamp method relative to GABA; assay type: cell-based; procedure, shortened: as §1
SMILES,Efficacy [1] [%],Efficacy [2] [%],Ki [3] [pM],Ki [12] [pM],Ki [16] [pM],Efficacy [17] [%],Efficacy [18] [%],Efficacy [19] [%],other results
Cc1ccc(-c2nc3ccc(C)cn3c2CC(=O)N(C)C)cc1,123,160,–,–,–,–,–,–,–
CN1C(=O)CN=C(c2ccccc2)c2cc(Cl)ccc21,115,–,–,–,–,–,–,–,–
CCn1ncnc1COc1nn2c(-c3ccccc3F)nnc2cc1C(C)(C)C [MK-0777],–,–,310,270,200,–,–,–,bioavailability [4]: 35%; Activity [5]: 99%; half-life [6]: 1.5 h; Activity [7]: Active; half-life [8]: 1.4 h; bioavailability [9]: 53%; Activity [10]: inactive; Activity [11]: Active; ED50 [13]: 0.42 mg/kg; Activity [14]: 70%; Activity [15]: 88%
c1ccc(-c2nnc3c4c(c(OCc5ccccn5)nn23)C2CCC4CC2)cc1,23,51,–,–,12000,38,–,–,–
Cn1ncnc1COc1nn2c(-c3ccccc3)nnc2cc1C1CCCC1,–,–,730,380,340,–,47,63,–
Cn1ncnc1COc1nn2c(-c3ccccc3)nnc2cc1C1CCCCC1,–,65,14000,6200,4800,109,–,–,–
Cn1ncnc1COc1nn2c(-c3ccccc3)nnc2cc1C(C)(C)C,–,–,–,360,140,–,0,34,–
Cn1ncnc1COc1nn2c(-c3ccccc3)nnc2cc1-c1ccccc1,–,94,2600,780,1200,115,–,–,–
Cn1ncnc1COc1nn2c(-c3ccccc3)nnc2cc1C1CCC1,–,–,250,230,170,–,27,72,Efficacy [20]: 41%
c1ccc(-c2cc3nnc(-c4ccccc4)n3nc2OCc2ccccn2)cc1,–,80,2900,1100,1800,77,–,–,–
